From ChEMBL document CHEMBL3808360, “Discovery of Potent Non-Nucleoside Inhibitors of Dengue Viral RNA-Dependent RNA Polymerase from a Fragment Hit Using Structure-Based Drug Design” (J Med Chem, 2016)
Each block holds one molecule with its values, some of them ahead of it. Calls of active or inactive are those of the source. The calls are words filed in the database; no cut-off is given here.

Key:
[1] = Inhibition of RdRp activity of Dengue virus 4 full length NS5 preincubated for 15 mins followed by RNA and NTP addition measured after 120 mins; set-up: species or system dengue virus type 4
Summary of the method: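 Reaction with 100 nM DENV4 full-length NS5 and 100 nM in vitro transcribed DENV4 mini-genome RNA template (575 nt, linked 5'-3' UTRs). NTPs: 20 µM each ATP, GTP and UTP plus 5 µM ATTO-CTP. Compound (two-fold series from 20 or 100 µM) preincubated with enzyme 15 min at room temperature. RNA/NTP mix added; run 120 min. Stopped with alkaline phosphatase stop buffer, 60 min. Fluorescence read at ex 422/em 566 nm. Duplicate wells; IC₅₀ from variable-slope sigmoidal fit.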

[2] = Binding affinity to Dengue virus 4 NS5 RdRp (274 to 900 residues) by ITC method; set-up: species or system dengue virus type 4
Summary of the method: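 DENV-4 RdRp (residues 274-900) at 30-50 µM in the cell, in 20 mM HEPES pH 7.0, 300 mM NaCl, 2 mM TCEP, DMSO matched to ligand. Ligand diluted from a 50 mM DMSO stock into the same buffer, typically 2.5 mM in the syringe. Run at 25°C: one 0.4 µl injection, then 15 × 2.6 µl. Heat of dilution into buffer subtracted.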

[3] = Apparent permeability across apical to basolateral side in human Caco2 cells at pH 7.4; type: ADME, cell-based; conditions: Caco-2, pH 7.4
Summary of the method: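 Apical-to-basal Caco-2 permeability measured at pH 7.4.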

[4] = Binding affinity to biotinylated Dengue virus 4 NS5 RdRp by surface plasmon resonance analysis; set-up: species or system dengue virus type 4
Summary of the method: (§1)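 Blank reference cell. Compound run as a 7-point 2-fold series, typically from 200 µM, with zero-concentration subtraction. Flow 30 µL/min, 45 s contact, 60-600 s dissociation, run from low to high concentration.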

[5] = Dissociation constant, pKa of the compound; type: physicochemical
[6] = Lipophilicity, log D of the compound at pH 7.4; type: physicochemical; conditions: buffer
[7] = test system: dengue virus type 1; experiment: Antiviral activity against Dengue virus 1 MY97-10245 infected in human A549 cells assessed as reduction in DENV envelope protein level up to 50 uM after 48 hrs; type: functional, organism-based
Summary of the method: (§2)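 A549 cells (~7×10^3/well) seeded in Ham's F-12K with 2% FBS, 1 mM L-glutamine and 1% penicillin-streptomycin, held overnight at 37°C, 5% CO₂. Infected at 24 h post-seeding (DENV1 MOI 0.5, DENV2 MOI 0.3, DENV3 MOI 1, DENV4 MOI 0.5). Compound added at once as a 10-point, 3-fold series, 0.5% DMSO final. Fixed at 48 h with 4% paraformaldehyde. Stained with Dylight 488-4G2 anti-envelope antibody and DRAQ5 nuclear stain. Envelope protein quantified by high-content imaging; EC₅₀ calculated.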

[8] = test system: dengue virus type 2; experiment: Antiviral activity against Dengue virus 2 MY97-10340 infected in human A549 cells assessed as reduction in DENV envelope protein level up to 50 uM after 48 hrs; type: functional, organism-based; summary of the method: as §2
[9] = test system: dengue virus type 3; experiment: Antiviral activity against Dengue virus 3 MY05-34640 infected in human A549 cells assessed as reduction in DENV envelope protein level up to 50 uM after 48 hrs; type: functional, organism-based; summary of the method: as §2
[10] = test system: dengue virus type 4; experiment: Antiviral activity against Dengue virus 4 MY01-22713 infected in human A549 cells assessed as reduction in DENV envelope protein level up to 50 uM after 48 hrs; type: functional, organism-based; summary of the method: as §2
[11] = Inhibition of RdRp activity of Dengue virus 1 NS5 preincubated for 15 mins followed by RNA and NTP addition measured after 120 mins; set-up: species or system dengue virus type 1
[12] = Inhibition of RdRp activity of Dengue virus 2 NS5 preincubated for 15 mins followed by RNA and NTP addition measured after 120 mins; set-up: species or system dengue virus type 2
[13] = Inhibition of RdRp activity of Dengue virus 3 NS5 preincubated for 15 mins followed by RNA and NTP addition measured after 120 mins; set-up: species or system dengue virus type 3
[14] = test system: dengue virus type 1; experiment: Antiviral activity against Dengue virus 1 MY97-10245 infected in human A549 cells assessed as reduction in DENV envelope protein level after 48 hrs; type: functional, organism-based; conditions: MY97-10245, A549, 48 h; summary of the method: as §2
[15] = test system: dengue virus type 2; experiment: Antiviral activity against Dengue virus 2 MY97-10340 infected in human A549 cells assessed as reduction in DENV envelope protein level after 48 hrs; type: functional, organism-based; conditions: MY97-10340, A549, 48 h; summary of the method: as §2
[16] = test system: dengue virus type 3; experiment: Antiviral activity against Dengue virus 3 MY05-34640 infected in human A549 cells assessed as reduction in DENV envelope protein level after 48 hrs; type: functional, organism-based; conditions: MY05-34640, A549, 48 h; summary of the method: as §2
[17] = test system: dengue virus type 4; experiment: Antiviral activity against Dengue virus 4 MY01-22713 infected in human A549 cells assessed as reduction in DENV envelope protein level after 48 hrs; type: functional, organism-based; conditions: MY01-22713, A549, 48 h; summary of the method: as §2
[18] = Cytotoxicity against human HepG2 cells; type: cell-based
[19] = Inhibition of RdRp activity of Dengue virus 4 of NS5 preincubated with enzyme followed by RNA and NTP addition; set-up: species or system dengue virus type 4
[20] = Binding affinity to N-terminal AviTag Dengue virus 3 NS5 RdRp (263 to 900 residues) expressed in Escherichia coli BL21 cells by surface plasmon resonance analysis; set-up: species or system dengue virus type 3; summary of the method: as §1
[21] = Inhibition of RdRp activity of Dengue virus 3 NS5; set-up: species or system dengue virus type 3
[22] = Binding affinity to Dengue virus 3 NS5 RdRp by surface plasmon resonance analysis; set-up: species or system dengue virus type 3; summary of the method: as §1

Structure (SMILES): O=C(O)Cc1cc(CC(=O)O)cc(-c2cccs2)c1
IC50 [1]: 15 µM
Kd [2]: 28 µM

Structure (SMILES): COc1ccc(-c2nnn[nH]2)cc1-c1ccc(C#CCO)s1
IC50 [1]: 2.4 µM
Papp A→B [3]: 1.39 ×10⁻⁶ cm/s

Structure (SMILES): COc1cc(C)c(C(=O)O)cc1-c1ccc(C#CCO)s1
IC50 [1]: 0.53 µM
Kd [2]: 1.6 µM
Kd [4]: 110 nM
pKa [5]: 4.2
logD [6]: 1.2
Activity [7]: inactive
Activity [8]: inactive
Activity [9]: inactive
Activity [10]: inactive

Structure (SMILES): COc1ccc(CC(=O)O)cc1-c1ccc(C#CCO)s1
IC50 [1]: 7.5 µM
Kd [2]: 14 µM
Kd [4]: 2200 nM
Papp A→B [3]: 2.73 ×10⁻⁶ cm/s

Structure (SMILES): COc1cccc(S(=O)(=O)NC(=O)c2cc(-c3ccc(C#CCO)s3)c(OC)cc2OC)c1
IC50 [11]: 68 nM
IC50 [12]: 110 nM
IC50 [13]: 48 nM
Kd [4]: 70 nM
Papp A→B [3]: 3.91 ×10⁻⁶ cm/s
pKa [5]: 4.7
logD [6]: 1.6
EC50 [14]: 1.8 µM
EC50 [15]: 2.3 µM
EC50 [16]: 1.8 µM
EC50 [17]: 1.8 µM
CC50 [18]: > 50 µM

Structure (SMILES): O=C(O)Cc1cc(CC(=O)O)cc(-c2ccc(Cl)s2)c1
Kd [2]: 33 µM

Structure (SMILES): COc1cccc(S(=O)(=O)NC(=O)c2cc(-c3ccc(C#CCO)s3)c(Cl)cc2OC)c1
IC50 [1]: 0.14 µM
Kd [4]: 10 nM
pKa [5]: 3.8
logD [6]: 0.9
EC50 [14]: 6.8 µM
EC50 [15]: 13 µM
EC50 [16]: 5.5 µM
EC50 [17]: 7 µM

Structure (SMILES): COc1cc(C)c(C(=O)NS(=O)(=O)c2ccccc2)cc1-c1ccc(C#CCO)s1
IC50 [1]: 0.17 µM
Papp A→B [3]: 0.5 ×10⁻⁶ cm/s
pKa [5]: 3.8
logD [6]: 1.7
EC50 [14]: 31 µM
EC50 [15]: 34 µM
EC50 [16]: 18 µM
EC50 [17]: 41 µM

Structure (SMILES): COc1cc(C)c(-c2noc(=O)[nH]2)cc1-c1ccc(C#CCO)s1
IC50 [1]: 3.2 µM
pKa [5]: 5.5
logD [6]: 1.9

Structure (SMILES): O=C(O)Cc1cc(CC(=O)O)cc(-c2ccc(Br)s2)c1
IC50 [1]: 39 µM
Kd [2]: 46 µM

Structure (SMILES): O=C(O)Cc1cc(CC(=O)O)cc(-c2ccccc2Cl)c1
IC50 [1]: 192 µM

Structure (SMILES): O=C(O)Cc1ccc(O)c(-c2ccccc2)c1
IC50 [21]: 769 µM
Kd [22]: 200 µM

More lines, main results first:

IC50 [1]: 199 µM
Structure (SMILES): N#Cc1ccc(-c2cc(CC(=O)O)cc(CC(=O)O)c2)s1
Kd [2]: 134 µM

IC50 [1]: 44 µM
pKa [5]: 6.6
logD [6]: 3.6
Structure (SMILES): COc1cc(C)c(-c2ncc[nH]2)cc1-c1ccc(C#CCO)s1

IC50 [1]: 211 µM
Structure (SMILES): O=C(O)Cc1cc(CC(=O)O)cc(-c2ccco2)c1
Kd [2]: 552 µM

IC50 [1]: 2.3 µM
pKa [5]: 4.2
logD [6]: 0.79
Structure (SMILES): COc1ccc(C(=O)O)cc1-c1ccc(C#CCO)s1
Kd [2]: 3.8 µM
Kd [4]: 1700 nM

IC50 [1]: 177 µM
Structure (SMILES): O=C(O)Cc1cc(CC(=O)O)cc(-c2ccccc2)c1
Kd [2]: 154 µM

IC50 [1]: 0.25 µM
Papp A→B [3]: 10.8 ×10⁻⁶ cm/s
pKa [5]: 4.8
logD [6]: 1.5
EC50 [14]: 15 µM
EC50 [15]: 37 µM
EC50 [16]: 7.3 µM
EC50 [17]: 14 µM
Structure (SMILES): COc1cc(OC)c(-c2ccc(C#CCO)s2)cc1C(=O)NS(=O)(=O)c1ccccc1
Kd [4]: 90 nM

IC50 [1]: 141 µM
Structure (SMILES): O=C(O)Cc1cc(CC(=O)O)cc(-c2cccc(Cl)c2)c1

IC50 [1]: 2.5 µM
pKa [5]: 4.8
logD [6]: 0.78
Structure (SMILES): COc1cc(C)c(S(=O)(=O)NC(C)=O)cc1-c1ccc(C#CCO)s1

IC50 [11]: 300 nM
IC50 [12]: 2200 nM
IC50 [13]: 500 nM
Papp A→B [3]: 0.51 ×10⁻⁶ cm/s
Structure (SMILES): O=C(O)Cc1cc(CC(=O)O)cc(-c2ccc(C#CCO)s2)c1

IC50 [1]: 62 µM
Structure (SMILES): O=C(O)Cc1cc(CC(=O)O)cc(-c2ccc(Cl)cc2)c1

IC50 [1]: 29 µM
Structure (SMILES): O=C(O)Cc1cc(CC(=O)O)cc(-c2ccc(C#CCCO)s2)c1
Kd [2]: 34 µM

IC50 [1]: 96 µM
Structure (SMILES): Cc1ccc(-c2cc(CC(=O)O)cc(CC(=O)O)c2)s1

IC50 [1]: 0.34 µM
Papp A→B [3]: 0.5 ×10⁻⁶ cm/s
pKa [5]: 4
logD [6]: 0.8
EC50 [14]: > 50 µM
EC50 [15]: > 50 µM
EC50 [16]: > 50 µM
EC50 [17]: > 50 µM
Structure (SMILES): COc1cc(C)c(C(=O)NS(C)(=O)=O)cc1-c1ccc(C#CCO)s1
Kd [2]: 2 µM
Kd [4]: 120 nM
Activity [7]: inactive
Activity [8]: inactive
Activity [9]: inactive
Activity [10]: inactive

IC50 [19]: 734 µM
Structure (SMILES): COc1ccc(CC(=O)O)cc1-c1ccccc1
Kd [20]: 613 µM
